# Assay results collected from several papers.
# Lines come from different studies, so protocols differ.
# Organism: Pichia kudriavzevii
SMILES,effect on,technique,strain,time,quantity,value
C#CCCCCCCCCCCCC(O)CC(O)CO (stereo not drawn),microbial growth,broth dilution,ATCC6258,,IC50,> 200 µg/mL
CCCCCCOc1c(OC)cc(NC(C)CCCN)c2nc(C(C)(C)C)ccc12 (stereo not drawn),microbial growth,,ATCC6258,,IC50,7.16 µg/mL
C[C@@H]1[C@H](O)[C@@H](C)/C=C/C=C/C=C/C=C/C=C/C=C/C=C/[C@H](O[C@@H]2O[C@H](C)[C@@H](O)[C@H](N)[C@@H]2O)C[C@@H]2O[C@](O)(C[C@@H](O)C[C@@H](O)[C@H](O)CC[C@@H](O)C[C@@H](O)CC(=O)O[C@H]1C)C[C@H](O)[C@H]2C(=O)O,microbial growth,,,,MIC90,0.125 µg/mL
CCCCCCCOc1c(OC)cc(NC(C)CCCN)c2nc(C(C)(C)C)ccc12 (stereo not drawn),microbial killing,,ATCC6258,,MFC,5 µg/mL
CCCCCCCCCCCN1CCN(CC(O)(Cn2cncn2)c2ccc(F)cc2F)CC1 (stereo not drawn),microbial growth,broth dilution,ATCC6258,48 h,MIC,1.95 µg/mL
C[C@@H]1[C@H](O)[C@@H](C)/C=C/C=C/C=C/C=C/C=C/C=C/C=C/[C@H](O[C@@H]2O[C@H](C)[C@@H](O)[C@H](N)[C@@H]2O)C[C@@H]2O[C@](O)(C[C@@H](O)C[C@@H](O)[C@H](O)CC[C@@H](O)C[C@@H](O)CC(=O)O[C@H]1C)C[C@H](O)[C@H]2C(=O)O,microbial growth,broth dilution,ATCC6258,,IC50,0.6 µg/mL
CCCCCCCCCCCCN1CCN(CC(O)(Cn2cncn2)c2ccc(F)cc2F)CC1 (stereo not drawn),microbial growth,broth dilution,ATCC6258,48 h,MIC,0.48 µg/mL
CCCCCCOc1c(OC)cc(NC(C)CCCN)c2nc(C(C)(C)C)cc(C)c12 (stereo not drawn),microbial growth,,ATCC6258,,IC50,3.73 µg/mL
C[C@@H]1[C@H](O)[C@@H](C)/C=C/C=C/C=C/C=C/C=C/C=C/C=C/[C@H](O[C@@H]2O[C@H](C)[C@@H](O)[C@H](N)[C@@H]2O)C[C@@H]2O[C@](O)(C[C@@H](O)C[C@@H](O)[C@H](O)CC[C@@H](O)C[C@@H](O)CC(=O)O[C@H]1C)C[C@H](O)[C@H]2C(=O)O,microbial growth,,ATCC6258,,IC50,0.95 µg/mL
C[C@@H]1[C@H](O)[C@@H](C)/C=C/C=C/C=C/C=C/C=C/C=C/C=C/[C@H](O[C@@H]2O[C@H](C)[C@@H](O)[C@H](N)[C@@H]2O)C[C@@H]2O[C@](O)(C[C@@H](O)C[C@@H](O)[C@H](O)CC[C@@H](O)C[C@@H](O)CC(=O)O[C@H]1C)C[C@H](O)[C@H]2C(=O)O,microbial killing,,ATCC6258,,MFC,1.25 µg/mL
CCCCCCCCOc1c(OC)cc(NC(C)CCCN)c2nc(C(C)(C)C)ccc12 (stereo not drawn),microbial growth,,ATCC6258,,IC50,5.82 µg/mL
CCCCCCCCCCN1CCN(CC(O)(Cn2cncn2)c2ccc(F)cc2F)CC1 (stereo not drawn),microbial growth,broth dilution,ATCC6258,48 h,MIC,1.95 µg/mL
C[C@@H](c1ncncc1F)[C@](O)(Cn1cncn1)c1ccc(F)cc1F,microbial growth,,,,MIC90,0.25 µg/mL
C[C@@H]1[C@H](O)[C@@H](C)/C=C/C=C/C=C/C=C/C=C/C=C/C=C/[C@H](O[C@@H]2O[C@H](C)[C@@H](O)[C@H](N)[C@@H]2O)C[C@@H]2O[C@](O)(C[C@@H](O)C[C@@H](O)[C@H](O)CC[C@@H](O)C[C@@H](O)CC(=O)O[C@H]1C)C[C@H](O)[C@H]2C(=O)O,microbial growth,broth dilution,ATCC6258,48 h,MIC,3.9 µg/mL
CCCCCCCOc1c(OC)cc(NC(C)CCCN)c2nc(C(C)(C)C)cc(C)c12 (stereo not drawn),microbial growth,,ATCC6258,,IC50,2.89 µg/mL
CCCCCCCCCCCCCCN1CCOCC1,microbial growth,broth dilution,ATCC6258,48 h,MIC,> 31.3 µg/mL
OC(Cn1cncn1)(Cn1cncn1)c1ccc(F)cc1F,microbial growth,,,,MIC90,64 µg/mL
CCCCCCCCCCCCCN1CCN(CC(O)(Cn2cncn2)c2ccc(F)cc2F)CC1 (stereo not drawn),microbial growth,broth dilution,ATCC6258,48 h,MIC,0.975 µg/mL
CCCCCOc1c(OC)cc(NC(C)CCCNC(=O)C(N)CC(C)C)c2nc(C(C)(C)C)ccc12 (stereo not drawn),microbial killing,,ATCC6258,,MFC,10 µg/mL
CCCCCCCCCCCCN1CCNCC1,microbial growth,broth dilution,ATCC6258,48 h,MIC,1.95 µg/mL
CCCCCCCCCCCCCC(O)CC(O)CO (stereo not drawn),microbial growth,broth dilution,ATCC6258,,IC50,196 µg/mL
